Cl transport mod = KCC2 cotransporter modulators, thallium flux, primary screen, cell-based, HEK293 KCC2, FluoZin-2 fluorescence, MLSMR | Solute carrier family 12 member 5 (Homo sapiens), Q9H2X9 | KCC2 cells, thallium flux FluoZin-2 fluorescence | B-score of Tl+ flux slope (higher = more flux/activation; lower = inhibition) at 10 µM | 190,000 compounds, 2.2% hits | AID 1456, 2008;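 active means thallium flux slope and its plate-corrected score both differing from the plate sample mean at a set confidence after two filtering rounds, in either direction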;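 further: slope of fluorescence scaled to starting intensity during 10 to 20 s after thallium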
Diaph inh CS = diaphorase inhibitors and chemical oxidizers, primary screen, counter-screen for diaphorase-coupled primary assays, biochemical, uHTS, resorufin fluorescence | inhibition, % at 20 µM | diaphorase resazurin-to-resorufin fluorescence, NADH, 16 min; bacterial (C. kluyveri) enzyme, not human | AID 1217, 2008 | 190,000 compounds, 0.69% hits;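 active means primary screen inhibition at 20 µM above a set limit, cut at about 50% in these data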;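 further: plate controls were DMSO with full reaction for no effect and wells lacking NADH for full effect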
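Test system: bacterial diaphorase enzyme (C. kluyveri); Quantity: 0.14 U/mL diaphorase, enzyme working solution; Times: reaction incubation of 16 min at room temperature; Measured by: fluorescence of resorufin formed from resazurin, Ex 544/Em 590 nm; Benchmarks: positive control minus NADH, DMSO neutral control.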
Lmaj promast = Leishmania major promastigote growth inhibition, primary screen. AID 1063, 2008. inhibition, % at 10 µM. 200,000 compounds, 9% hits. Leishmania major promastigotes, resazurin fluorescence viability; in the data active means inhibition above about 50%;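 further: promastigotes grown with compound for 44 hours at 28 °C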
ROMK primary = ROMK potassium channel modulators, primary screen, cell-based, thallium flux, MLSMR library; ATP-sensitive inward rectifier potassium channel 1 (Homo sapiens), P48048; Tet-inducible ROMK, thallium flux fluorescence; actives lie on both sides; B-score at 10 µM; 130,000 compounds, 2% hits; AID 1918, 2009;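 active means signal ratio slope over the read window, or its plate-corrected B-score, at least 3 SD from the plate mean, either direction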;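 further: B-score of the F/F0 ratio slope over 7 to 12 s after thallium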
WT yeast gro inh = growth inhibition of WT strain, primary screen, mitochondrial fusion inhibitor project, WT and mutant strains, chemical genetic; inhibition, % at 10 µM; mitochondrial fusion phenotypic screen; 190,000 compounds, 2.1% hits; in the data active means inhibition above about 58%; tested in S. cerevisiae
Diaphorase act = compounds boosting diaphorase resazurin reduction – biochemical, uHTS, resorufin fluorescence, counter-screen for diaphorase-coupled primary assays, primary screen; Diaphorase/resazurin coupled assay, 16 min; hits give high values; 1 = vehicle wells, 0 = NADH-free wells; activation factor at 20 µM; 190,000 compounds, 0.005% hits; AID 1229, 2008;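 active means diaphorase activity raised at least twofold by the compound at 20 µM; inactive means activation factor below 2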
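Measured by – red resorufin fluorescence at 544/590 nm excitation/emission · Test system – Clostridium kluyveri diaphorase, purified enzyme · Incubation – reaction time 16 min, room temperature · Buffer or medium – 50 mM HEPES pH 7.4 with 4.542 mM MgCl2, 0.005% Tween 20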
* marks the source's active call; other numbers are inactive results; . = no result given. An excerpt weighted towards active compounds, which were near 12% of everything screened.

SMILES	Cl transport mod	Diaph inh CS	Lmaj promast	ROMK primary	WT yeast gro inh	Diaphorase act
CCc1nnc(N2C(=O)c3ccc(Oc4ccc([N+](=O)[O-])cc4)cc3C2=O)s1	-2.8	17	-8	0.99	-18	0.8
CCCN(C#N)c1nc(NCC)nc(NC(C)C)n1	.	16	8	-0.61	-3	0.8
CCN(CC)S(=O)(=O)c1cccc(-c2nnc(SCC(=O)c3ccc(Cl)s3)n2C)c1	-0.82	21	78*	-0.83	.	0.8
CN(C)CCNCCCOc1ccccc1-c1ccccc1	-0.4	16	98*	-0.22	-1	0.8
NNC(=O)c1ccc2nc(-c3ccc(Br)cc3)cn2c1	-0.25	10	54*	0.1	71*	0.9
N#Cc1ccc(Oc2ccc(-c3cnc4ccccc4n3)cc2)cc1C#N	-1.1	10	-4	.	-16	0.9
Cc1ccc(Nc2c(-c3ccccn3)nc3cccc(C)n23)cc1	0.033	-12	101*	-1.3	73	1.1
COCCN=C1Sc2nc3ccc(C)cc3cc2CN1Cc1ccco1	0.8	4	60*	-0.29	-12	1
CCCOP(=O)(OCCC)C(Nc1cccc(C(F)(F)F)c1)c1ccc(C)cc1 (stereo not given)	0.72	25	5	.	75*	0.7
O=C(CCl)NN=C(c1ccccc1)c1ccccc1	-0.54	16	100*	-0.57	-7	0.8
COc1ccc(-c2ccc(SCC(=O)c3ccccc3)nn2)cc1OC	-0.97	16	61*	0.56	6	0.8
O=C(Cn1ncc(Cl)c(Cl)c1=O)c1ccc(Cl)cc1	-1.4	4	76*	.	-13	1
CN(C)CC(=O)c1ccc(-c2ccccc2)cc1	-0.21	-10	86*	-0.22	-7	1.1
CCCNC(=O)CN1C(=O)NC(Cc2c[nH]c3ccccc23)C1=O (stereo not given)	0.78	-15	7	0.96	-9	1.2
COc1ccc(C2SCC(=O)N2CC23CC4CC(CC(C4)C2)C3)cc1 (stereo not given)	-0.35	34	33	-0.24	76*	0.7
CCC(C)C(=O)Nc1cccc(SC)c1 (stereo not given)	0.7	9	9	0.046	-23	0.9
CNCCCOc1ccc2c(c1)CCC2	2.1	-5	34	0.64	0	1
CC(=O)c1ccc(OC(=O)C(CCS(C)(=O)=O)N2C(=O)c3ccccc3C2=O)cc1 (stereo not given)	0.68	5	67*	.	-2	0.9
Cc1ccc(S(=O)(=O)N(Cc2ccccc2)Cc2ccco2)cc1	-0.19	31	88*	.	76*	0.7
COc1cc(S(=O)(=O)N2CCN(C(=O)c3ccccc3)CC2)c(OC)cc1Br	-0.11	.	0	-0.37	-2	.
COc1ccccc1/C=C/C(=O)Nc1nc(N)n(-c2ccccc2)n1	-0.29	.	.	.	.	.
CC1=NOC(=O)/C1=C\c1ccc(-c2ccc(Cl)cc2Cl)o1	.	13	93*	-0.53	85*	0.9
O=S(=O)(c1ccccc1)N1CCN=C1SCc1ccc(Cl)c(Cl)c1	-0.89	12	51*	-0.15	53	0.9
COc1ccc(/C=N/n2c(C)cc(C)c(C(N)=O)c2=O)cc1	1.1	5	-2	2.3	19	0.9
C=CCN1C(c2ccccc2)=CS/C1=C(/C#N)c1nnc(N2CCOCC2)n1-c1ccccc1	-1.3	10	74*	.	-14	0.9
Cc1ccc(-c2c[n+](CC(=O)c3ccc(Br)cc3)c3n2CCCCC3)cc1	.	-4	100*	-2.2	11	1
COc1ccc(CCNC(=O)CC(NC(=O)c2ccccc2Cl)c2ccccc2)cc1 (stereo not given)	-0.97	5	75*	.	-7	1
Cc1ccc(CNC(=O)/C=C/c2ccc(S(=O)(=O)N3CCOCC3)cc2)cc1	0.41	8	-1	0.42	-9	0.9
